Results gathered from unrelated publications.
Target: Dual specificity mitogen-activated protein kinase kinase 1 (MAP2K1, Homo sapiens, UniProt Q02750)

SMILES	test	conditions	remaining binding
O=C(N1CCS(=O)(=O)CC1)N1C[C@H](c2ccc(OC(F)(F)F)cc2)C[C@H](c2nc(C3CC3)no2)C1	cell-free assay, competition with immobilised ligand	1 µM	91%
COc1cnc(Nc2cccc(S(N)(=O)=O)c2)nc1N1CCN(c2ccccc2)C(=O)C1	binding, competition with immobilised ligand	1 µM	91%
CCN(CC)CCNC(=O)c1c(C)[nH]c(/C=C2\C(=O)Nc3ccc(F)cc32)c1C	cell-free assay, competition with immobilised ligand	0.1 µM	51%
O=C(c1ccc(Nc2ncc(Cl)c(-c3ccc(Cl)s3)n2)cc1)N1CCC(N2CCCC2)CC1	binding, competition with immobilised ligand	1 µM	18%
CCN1CCN(Cc2ccc(C(=O)Nc3ccc(C)c(Oc4ccc5c(c4)CC(=O)N5)c3)cc2C(F)(F)F)CC1	binding, competition with immobilised ligand	1 µM	100%
O=C(NCCCN1CCOCC1)c1ccc(Nc2nccc(-c3cc4ccccc4s3)n2)cc1	binding, competition with immobilised ligand	1 µM	75%
CN1CC[C@H](c2c(O)cc(O)c3c(=O)cc(-c4ccccc4Cl)oc23)[C@H](O)C1	cell-free assay, competition with immobilised ligand	0.1 µM	92%
O=C1CCc2cc(Nc3cc(OC4CCOCC4)c([N+](=O)[O-])cc3Cl)ccc2N1	cell-free assay, competition with immobilised ligand	1 µM	72%
C[C@H]1CCN(c2nccc(-c3cnn4ncccc34)n2)C1	binding, competition with immobilised ligand	1 µM	66%
COc1cnc(Nc2cccc(S(N)(=O)=O)c2)nc1N1CCN(c2ccccc2)CC1	binding, competition with immobilised ligand	1 µM	90%
Nc1ncc2c(n1)-c1c([nH]c3ccc(C#CC4CC4)cc13)CCCC2	binding, competition with immobilised ligand	1 µM	100%
F[C@@H]1CCN(c2nccc(-c3cnn4ncccc34)n2)C1	binding	1 µM	89%
CNC(=O)c1cc(Oc2ccc(NC(=O)Nc3ccc(Cl)c(C(F)(F)F)c3)cc2)ccn1	cell-free assay, competition with immobilised ligand	0.1 µM	100%
CC(=O)N1CCC(c2ccc(C(=O)NC(=N)N)cc2C(F)(F)F)CC1	cell-free assay, competition with immobilised ligand	1 µM	97%
Cc1c(-c2ccccc2)oc2c(C(=O)OCCN3CCCCC3)cccc2c1=O	cell-free assay, competition with immobilised ligand	0.1 µM	94%
CN(C)c1nccc(-c2cnc3ncccn23)n1	binding, competition with immobilised ligand	1 µM	81%

SMILES	test	conditions	remaining binding
COC(=O)Nc1nc2cc(C(=O)c3ccccc3)ccc2[nH]1	cell-free assay, competition with immobilised ligand	0.1 µM	100%
CN(CCCC(F)(F)F)c1nccc(-c2cnn3ncccc23)n1	binding, competition with immobilised ligand	1 µM	99%
CCCOc1ccc([C@@H]2[C@@H](C(=O)O)[C@H](c3ccc4c(c3)OCO4)CN2CC(=O)Nc2c(CC)cccc2CC)cc1	cell-free assay, competition with immobilised ligand	1 µM	93%
Cc1ccc(NC(=O)c2ccc(CN3CCN(C)CC3)cc2)cc1Nc1nccc(-c2cccnc2)n1	cell-free assay, competition with immobilised ligand	0.1 µM	95%
N#CC1(c2ccccn2)CCN(Cc2cc(C(=O)N3CCCC3)c(=O)n3ccccc23)CC1	cell-free assay, competition with immobilised ligand	1 µM	100%
C[C@@H]1CN(c2ccc3ncc(-c4ccc5[nH]nc(C6CC6)c5c4)n3n2)C[C@H](C)O1	binding, competition with immobilised ligand	50 nM	80%
Cc1cnn2ncc(-c3ccnc(N(C)C)n3)c2c1	binding	1 µM	82%
C=CC(=O)N1CCC(C(=O)NCC(=O)N2CCN(c3nc(-c4cnc(N)nc4C(F)F)nc(N4CCOCC4)n3)CC2)CC1	binding, competition with immobilised ligand	1 µM	69%
C[C@@H](c1cccc(C#N)c1)n1cc(Cl)cc(C(N)=O)c1=N	cell-free assay, competition with immobilised ligand	1 µM	80%
COc1cc2ncnc(Nc3ccc(F)c(Cl)c3)c2cc1OCCCN1CCOCC1	cell-free assay, competition with immobilised ligand	10 µM	83%
O=C(Nc1c[nH]nc1C(=O)NC1CCNCC1)c1cc(F)cc(F)c1	binding, competition with immobilised ligand	1 µM	80%
CC(=O)Nc1c(C(C)=O)c(=O)n(C)c2nc(-c3ccc(Cl)cc3Cl)c(-c3ccc(Cl)cc3)cc12	cell-free assay, competition with immobilised ligand	1 µM	100%
COc1ncc2cc3ccccc3nc2c1C#N	cell-free assay, competition with immobilised ligand	5 µM	90%
CS(=O)(=O)CCNCc1ccc(-c2ccc3ncnc(Nc4ccc(OCc5cccc(F)c5)c(Cl)c4)c3c2)o1	cell-free assay, competition with immobilised ligand	10 µM	87%
O=C(NCc1ncc(C(F)(F)F)cc1Cl)c1ccc2c(c1)C1(CCS(=O)(=O)CC1)[C@@H](C1CC1)N2S(=O)(=O)c1ccc(F)cc1	cell-free assay, competition with immobilised ligand	1 µM	91%
O=C(c1ccc(Nc2ncc(Cl)c(-c3cc4ccccc4s3)n2)cc1)N1CCC(N2CCCC2)CC1	binding, competition with immobilised ligand	1 µM	21%
